In data set [1] the target is Isocitrate dehydrogenase [NADP] cytoplasmic (Homo sapiens, UniProt O75874, R132H). Put plainly: Inhibition of human IDH1 R132H mutant expressed in Escherichia coli BL21-CodonPlus assessed as reduction in NADPH consumption.
In data set [2] the target is Isocitrate dehydrogenase [NADP] cytoplasmic (Homo sapiens, UniProt O75874). Put plainly: Inhibition of wild type human IDH1 expressed in Escherichia coli BL21-CodonPlus assessed as NADPH production.
Data set [3] can be described thus: Selectivity index, ratio of EC50 for human BXD4687 cells to EC50 for human BT142 cells.
Data set [4] in a line: Cytotoxicity against human HT1080 cells up to 30 uM. In kind it is cell-based. Conditions: ht-1080.
The nature of data set [5]: Inhibition of neurosphere formation of human BT142 cells by CCK8 assay. It counts as functional, cell-based. Summed up:
(§1)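 Neurosphere cultures grown serum-free at 37 °C, 5% CO2 (neurobasal medium, N2/B27, bFGF and EGF 50 ng/mL each, penicillin/streptomycin). BXD lines come from patient-tumour orthotopic xenografts; BT-142 carries endogenous IDH1 R132H and gets extra supplements (PDGF-AA, insulin, transferrin, others). 2000 cells/well were exposed to 0.002, 0.02, 0.2, 2 or 20 μM for up to 13 days. CCK-8 viability was read on days 4, 7, 10 and 13.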
For orientation: Tetrazolium assays rely on reduction of a dye to a coloured formazan, in cell work by metabolically active cells.

A short description of data set [6]: Inhibition of neurosphere formation of […] BXD4687 cells by CCK8 assay. It counts as functional, cell-based. In short, it runs like this: as §1
The nature of data set [7]: Inhibition of cell proliferation of human WI38 cells by CCK8 assay. It counts as functional, cell-based. Particulars: WI-38.
Data set [8] in a line: Selectivity index, ratio of EC50 for human BXD3752 cells to EC50 for human BT142 cells.
Data set [9] is described as follows: Inhibition of neurosphere formation of […] BXD3752 cells by CCK8 assay. It counts as functional, cell-based. Summed up: as §1
Data set [10] concerns MDCK. The data set can be described thus: Efflux ratio, ratio of permeability from basolateral side over apical to basolateral side in MDCK cells expressing MDR1 at 10 uM incubated at 37 degC for 90 mins by LC/MS/MS method. Conditions: dog, 1.5 h. In kind it is ADME, cell-based, Canis lupus familiaris. Summed up: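 MDCK-MDR1 monolayers (passage 24–33, seeded at 60000 cells/cm² on Transwell filters) were used 3–4 days post-seeding if TEER stayed >1000 Ω·cm². After 30 min preincubation in HBSS/50 mM HEPES pH ≈7.4, compound was added to the donor side (10 μM initial, 0.1% DMSO) A→B or B→A, 37 °C, 90 min. LC-MS/MS SRM quantification; Papp = dQ/dt/(A·C0).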

A short description of data set [11]: Inhibition of neurosphere formation of human BT142 cells at 2 uM by CCK8 assay. In kind it is functional. In short, it runs like this:
as §1

Data set [12] can be described thus: Inhibition of neurosphere formation of human BT142 cells at 20 uM by CCK8 assay. In kind it is functional. Summed up:
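BT-142 glioma cells (endogenous IDH1 R132H) grown as neurospheres in serum-free neurobasal/N2/B27 medium with bFGF, EGF, PDGF-AA and other supplements. 2000 cells/well treated for up to 13 days. Viability by CCK-8 at days 4, 7, 10 and 13.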

Data set [13] concerns MDCK. The data set can be described thus: Permeability from basolateral to apical side in MDCK cells expressing MDR1 at 10 uM incubated at 37 degC for 90 mins by LC/MS/MS method. It counts as ADME, cell-based, Canis lupus familiaris. Particulars: dog, 1.5 h. Summed up:
(§2)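 MDCK-MDR1 monolayers were used 3–4 days after seeding on 0.4 μm Transwell filters, only if TEER exceeded 1000 Ω·cm² before and after the run. They were preincubated 30 min in HBSS with 50 mM HEPES, pH ≈ 7.4. Donor got 10 μM compound (final, 0.1% DMSO), then 90 min at 37 °C. Both sides were sampled and quantified by LC-MS/MS SRM. Papp = dQ/dt/(A·C0).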

The subject of data set [14] is MDCK. The data set can be described thus: Permeability from apical to basolateral side in MDCK cells expressing MDR1 at 10 uM incubated at 37 degC for 90 mins by LC/MS/MS method. In kind it is ADME, cell-based, Canis lupus familiaris. Particulars: dog, 1.5 h. Summed up: as §2

A value given as a limit tells only on which side of the number the result lay.

A word on the Ki: it is the dissociation constant of the complex between target and ligand, obtained from inhibition or displacement. A word on the EC50: it is the concentration giving half of the maximal effect. A higher EC50 goes with lower potency in that assay. One may read the inhibition as the drop in the measured response relative to a control, in per cent. A lower inhibition goes with a weak effect.

Isocitrate dehydrogenase [NADP] cytoplasmic (Homo sapiens, UniProt O75874), sequence (O75874 whole entry): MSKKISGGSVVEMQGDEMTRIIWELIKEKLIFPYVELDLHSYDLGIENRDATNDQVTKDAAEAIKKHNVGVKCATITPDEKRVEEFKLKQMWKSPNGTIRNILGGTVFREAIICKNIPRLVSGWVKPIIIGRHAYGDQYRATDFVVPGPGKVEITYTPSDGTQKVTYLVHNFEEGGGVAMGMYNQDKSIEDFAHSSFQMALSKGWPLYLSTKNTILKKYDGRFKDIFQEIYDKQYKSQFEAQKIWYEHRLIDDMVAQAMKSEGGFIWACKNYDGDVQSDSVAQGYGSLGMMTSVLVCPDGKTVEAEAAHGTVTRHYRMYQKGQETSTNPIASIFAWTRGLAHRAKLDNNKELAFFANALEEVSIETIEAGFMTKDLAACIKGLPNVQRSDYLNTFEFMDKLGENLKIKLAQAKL
Isocitrate dehydrogenase [NADP] cytoplasmic (Homo sapiens, UniProt O75874, R132H), sequence (O75874 2-414 R132H limits assumed): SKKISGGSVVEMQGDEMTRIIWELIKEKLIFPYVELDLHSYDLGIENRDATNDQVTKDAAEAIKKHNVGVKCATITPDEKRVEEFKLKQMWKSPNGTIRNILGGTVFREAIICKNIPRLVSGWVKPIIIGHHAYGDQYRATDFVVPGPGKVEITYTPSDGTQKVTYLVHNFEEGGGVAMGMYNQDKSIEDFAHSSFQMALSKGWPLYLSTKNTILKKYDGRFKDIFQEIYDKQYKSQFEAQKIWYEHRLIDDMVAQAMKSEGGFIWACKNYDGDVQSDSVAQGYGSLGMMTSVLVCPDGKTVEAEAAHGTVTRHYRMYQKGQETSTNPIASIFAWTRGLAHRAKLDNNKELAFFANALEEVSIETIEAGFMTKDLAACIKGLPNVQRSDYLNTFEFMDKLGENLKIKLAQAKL

For `Cc1cc(Cc2ccc(C(F)(F)F)cc2)n(O)c(=O)c1`, in [1], the inhibition constant (Ki) was 3.2 µM.
Consider `COc1ccc(-c2ccc(Cc3cc(C)cc(=O)n3O)cc2)cc1`, for which the results for the Ki in [2] and in data set [1] were 14 µM and 0.34 µM, respectively. Moreover, the “Ratio EC50” value in data set [3] and in data set [8] was more than 10 throughout. Also, the Activity entry in [4] is “Non-toxic”. For the same compound, the EC50 in data set [5] was 0.26 µM; in data set [6] it was 7.6 µM; in data set [7], more than 50 µM; in data set [9], 2.8 µM.
Turning to `Cc1cc(Cc2ccc(Oc3ccccc3)cc2)n(O)c(=O)c1`, in data set [1], the inhibition constant Ki amounted to 0.75 µM.
As for `Cc1cc(Cc2ccc(O)cc2)n(O)c(=O)c1`, the Activity entry in data set [4] is reported as “Non-toxic”.
Regarding `O=C(NCc1ccccc1)c1ccc(=O)n(O)c1`, the inhibition constant Ki in data set [1] is more than 50 µM.
`Cc1cc(Cc2cccc(C#N)c2)n(O)c(=O)c1`: in data set [1], the inhibitory constant (Ki) was 1.6 µM.
As for `O=c1ccc(-c2ccccc2)cn1O` [1-HYDROXY-5-PHENYLPYRIDIN-2(1H)-ONE], the inhibitory constant (Ki) in data set [1] was 50 µM.
Same read-out and setting: then `Cc1ccn(O)c(=O)c1Cc1cccc(O)c1`, with 13.6 µM.
For the compound `O=C(NO)c1ccc(=O)n(O)c1`, the Ki in [1] was more than 50 µM.
`COc1ccc(Cc2cc(C)cc(=O)n2O)cc1`: in [1], the Ki was determined as 0.56 µM.
In the case of `Cc1cc(Cc2ccsc2)n(O)c(=O)c1`, the Ki in data set [1] came to 0.95 µM.
With `O=c1cccc(-c2ccccc2)n1O`, in data set [1], the inhibitory constant (Ki) was more than 50 µM.
On the same count and under the same terms, the value for `O=c1ccc(CCc2ccccc2)cn1O` was more than 50 µM; that for `Cc1cc(Cc2ccc(C#N)cc2)n(O)c(=O)c1` was 12.5 µM.
Regarding `COc1ccccc1Cc1cc(C)cc(=O)n1O`, the Ki in data set [1] is 0.49 µM.
Consider `Cc1cc(Cc2cccc(C(=O)O)c2)n(O)c(=O)c1`, for which, in data set [1], the inhibitory constant (Ki) is more than 50 µM.
Turning to `CC(c1ccccc1)c1cccc(=O)n1O` (configuration not stated), the Ki in data set [1] is more than 50 µM.
Consider `Cc1cc(C)n(O)c(=O)c1` [METIPIROX], for which the Ki in data set [1] is more than 50 µM.
Regarding `COc1ccc2c(Cc3cc(C)cc(=O)n3O)cccc2c1`, the Ki in data set [1] amounted to 40.5 µM.
Regarding `Cc1cc(Cc2cc3ccccc3s2)n(O)c(=O)c1`, the Ki in data set [1] is 22.5 µM.
For `O=C(Cc1ccccc1)Nc1ccc(=O)n(O)c1`, the inhibition constant (Ki) in data set [1] is more than 50 µM.
Turning to `O=c1ccc(CCCc2ccccc2)cn1O`, the Ki in data set [1] was more than 50 µM.
In the case of `Cc1cc(Cc2cccc(C(N)=O)c2)n(O)c(=O)c1`, the inhibition constant (Ki) in data set [1] was determined as 8.5 µM.
As for `Cc1cc(Cc2cccc3cc(O)ccc23)n(O)c(=O)c1`, the inhibition constant (Ki) in [1] turned out to be 27.5 µM.
As for `CC(C)c1cc(Cc2ccccc2)n(O)c(=O)c1`, in [4], the Activity entry is “Non-toxic”.
Regarding `Cc1cc(Cc2cccc(-c3ccccc3)c2)n(O)c(=O)c1`, the inhibitory constant (Ki) in data set [1] is 0.6 µM.
For `Cc1cc(Cc2ccc(-c3cccc(O)c3)cc2)n(O)c(=O)c1`, in data set [1], the Ki amounted to 0.27 µM.
Consider `O=c1ccc(Oc2ccccc2)cn1O`, for which the Ki in [1] came to 46 µM.
On the same count and under the same terms, the value for `Cc1cc(Cc2ccccc2O)n(O)c(=O)c1` was 0.65 µM.
With `COc1cccc(-c2ccc(Cc3cc(C)cc(=O)n3O)cc2)c1`, the inhibitory constant (Ki) is 13 µM in [2] and 0.14 µM in [1]. In addition, the Activity entry in data set [4] was “Non-toxic”.
Take `O=c1cccc(Cc2ccccc2)n1O`: the Activity entry in data set [4] is “Non-toxic”.
Take `Cc1cc(Cc2cccc3ccccc23)n(O)c(=O)c1`: the inhibition constant Ki in data set [1] turned out to be 0.95 µM.
`Cc1ccccc1C(C(=O)NC1CCCCC1)N(C(=O)Cn1ccnc1C)c1cccc(F)c1` (configuration not stated): the EC50 in data set [5] is more than 20 µM; in [6], more than 20 µM; in data set [7] it was more than 50 µM; in data set [9] it was more than 20 µM. In data set [10], the Ratio worked out at 72.6. This compound gave an inhibition at 2 µM in data set [11] of 40%. Testing at 20 µM in [12] gave an inhibition of 40%. Also, the permeability in data set [13] is 10.4 ×10⁻⁶ cm/s; in data set [14], 0.15 ×10⁻⁶ cm/s.
`Cc1cc(Cc2ccccc2)n(O)c(=O)c1`: the Activity result in [4] is on record as “Non-toxic”. Also, the values for the EC50 in [5], in data set [6] and in [9] were 0.37 µM, 6.8 µM and 5.9 µM, respectively. For the same compound, the permeability turned out to be 6.34 ×10⁻⁶ cm/s in [13] and 5.45 ×10⁻⁶ cm/s in data set [14].
Consider `Cn1nnc2c(C(N)=O)ncn2c1=O` [TEMOZOLOMIDE], for which the EC50 in data set [5], in [6] and in [9] was more than 50 µM each time.
`O=c1cc(O)cc(Cc2ccccc2)n1O`: the Activity result in [4] is given as “Non-toxic”. Further, in data set [1], the inhibition constant (Ki) was 0.38 µM.
Consider `Cc1cc(Cc2ccccc2)n(N)c(=O)c1`, for which the Ki in [1] came to 3.8 µM.
Turning to `O=c1cc(CO)cc(Cc2ccccc2)n1O`, the inhibition constant Ki in data set [1] is 5.6 µM.
As for `Cc1cc(C)cc(Cc2cc(C)cc(=O)n2O)c1`, the inhibitory constant (Ki) in data set [1] turned out to be 3.1 µM.
In the case of `Cc1cc(Cc2cccc(F)c2)n(O)c(=O)c1`, the Ki in [1] turned out to be 2.2 µM.
Same read-out and setting: the value for `O=c1cccc(CCc2ccccc2)n1O` was 10 µM.
As to `Cc1cc(Cc2c(F)c(F)c(F)c(F)c2F)n(O)c(=O)c1`, the Ki in [1] turned out to be 2.2 µM.
Turning to `COc1cccc(Cc2cc(C)cc(=O)n2O)c1`, the inhibitory constant (Ki) was more than 30 µM in [2] and 0.15 µM in data set [1]. The Activity entry in [4] is “Non-toxic”. Moreover, the concentration for a half-maximal effect (EC50) in [5] was 0.63 µM; in [6] it was 1.2 µM; in [7], more than 50 µM; in [9] it was 2.5 µM. For the same compound, in data set [10], the Ratio came out at 1.7. Also, the results for the permeability in [13] and in data set [14] were 8.88 ×10⁻⁶ cm/s and 5.39 ×10⁻⁶ cm/s, respectively.
With `O=C(NO)c1cccc(=O)n1O`, the Ki in data set [2] was more than 50 µM; in data set [1] it was 4.5 µM.
On to `Cc1cc(Cc2cccc(O)c2)n(O)c(=O)c1`, for which the results for the Ki in data set [2] and in data set [1] were more than 30 µM and 0.14 µM, respectively. The Activity result in data set [4] was “Non-toxic”. Also, the half-maximal effective concentration (EC50) in [5] was 1.8 µM; in data set [6], 7.5 µM; in [7] it was more than 50 µM; in data set [9] it was 6.2 µM.
On to `Cc1cc(Cc2ccc(-c3ccc(O)cc3)cc2)n(O)c(=O)c1`, for which the inhibition constant Ki in data set [2] turned out to be 15.2 µM; in data set [1] it was 0.25 µM. Also, the Activity result in data set [4] is reported as “Non-toxic”. For the same compound, the EC50 in data set [5] was 0.69 µM; in data set [6], 16 µM; in data set [7], more than 50 µM; in data set [9], 5.1 µM.
Consider `Cc1cc(Cc2cc(-c3ccccc3)cc(-c3ccccc3)c2)n(O)c(=O)c1`, for which the Ki in data set [1] came out at 0.3 µM.
On to `Cc1ccn(O)c(=O)c1Cc1ccccc1`, for which, in [1], the inhibitory constant (Ki) was 9.5 µM.
Same read-out and setting: then `Cc1cc(COc2ccccc2)n(O)c(=O)c1`, with 0.87 µM; and `CC(=O)OCc1cc(Cc2ccccc2)n(O)c(=O)c1`, with 4.5 µM; and `COc1cc(Cc2ccccc2)n(O)c(=O)c1`, with 5.5 µM.
Turning to `Cc1cc(C2CCCCC2)n(O)c(=O)c1` [CICLOPIROX], the Ki in [1] was more than 50 µM.
Regarding `COC(=O)c1ccc(CCc2cccc(=O)n2O)cc1`, in data set [1], the inhibitory constant (Ki) is 27 µM.
As for `COc1cccc(Cc2c(C)ccn(O)c2=O)c1`, in data set [1], the inhibitory constant (Ki) came to 16.2 µM.

The values are drawn from ChEMBL document CHEMBL3351758, “Inhibition of cancer-associated mutant isocitrate dehydrogenases: synthesis, structure-activity relationship, and selective antitumor activity” (J Med Chem, 2014).
